# Data reported in paper PMC11557630 (Targeted Oncology, 2024).
# Legend:
# cell kill activity = conditions: preclinically determined; no reference given; cited from earlier work
# [1] = system: patients with refractory solid tumors; assay: Safety and tolerability; type: in vivo, human; conditions: for Patients with AEs causally related to adavosertib: 12 patients
# How it was run: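 Open-label, multicenter escalation: oral adavosertib 175 mg twice daily on a 3-days-on/4-days-off schedule, plus continuous oral olaparib 200 mg twice daily, in 21-day cycles. DLTs were recorded in cycle 1, a window extendable up to 2 weeks after drug-related delays; DLT-evaluable patients received >75% of planned doses. AEs were graded by CTCAE v4.03 via examination, vital signs and laboratory tests.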
# [2] = system: patients with relapsed extensive-stage SCLC; assay: Safety and tolerability; type: in vivo, human; conditions: part B SCLC cohort
# How it was run: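 Oral adavosertib 200 mg once daily on days 1–3 and 8–10 of a 21-day cycle, plus continuous oral olaparib 200 mg twice daily. AEs were graded by CTCAE v4.03 and assessed by physical examination, vital signs (blood pressure, pulse, body temperature) and laboratory parameters, from enrollment through post-treatment follow-up. Safety data were summarized descriptively.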
# [3] = system: PARP inhibitor-resistant ovarian cancer; conditions: adavosertib monotherapy arm; cited from earlier work
# [4] = Plasma pharmacokinetics of adavosertib and olaparib, part A; type: in vivo, human
# [5] = in combination with olaparib, cohort 4.2
# [6] = in combination with olaparib, cohort 7.4
# [7] = with adavosertib 175 mg bid vs olaparib alone
compound,measurement,setting,value
C=CCn1c(=O)c2cnc(Nc3ccc(N4CCN(C)CC4)cc3)nc2n1-c1cccc(C(C)(C)O)n1 [adavosertib],Target adavosertib plasma concentration range for cell kill activity,cell kill activity,0.5 to 1 µM
same,Patients with an AE leading to dose reduction of adavosertib,"[1]; cohort 4.2, five patients",35.7%
same,Patients with an AE leading to dose interruption of adavosertib,"[1]; cohort 4.2, seven patients",50.0%
same,Patients with an AE leading to dose interruption of adavosertib,"[1]; cohort 7.4, five patients",38.5%
same,Patients with an AE leading to dose reduction of adavosertib,"[1]; cohort 7.4, three patients",23.1%
same,MTD for adavosertib bid,"[1]; days 1–3, 8–10/21-day cycle, plus continuous olaparib 200 mg bid (cohort 4.2)",175 mg
same,Anemia causally related to adavosertib,[1]; [5],35.7%
same,Decreased appetite causally related to adavosertib,[1]; [5],50.0%
same,Diarrhea causally related to adavosertib,[1]; [5],50.0%
same,Fatigue causally related to adavosertib,[1]; [5],64.3%
same,Nausea causally related to adavosertib,[1]; [5],50.0%
same,Patients with AEs causally related to adavosertib,[1]; [5],85.7%
same,Patients with serious AEs causally related to adavosertib,"[1]; in combination with olaparib, cohort 4.2, three patients",21.4%
same,Anemia causally related to adavosertib,[1]; [6],38.5%
same,Decreased appetite causally related to adavosertib,[1]; [6],30.8%
same,Diarrhea causally related to adavosertib,[1]; [6],38.5%
same,Fatigue causally related to adavosertib,[1]; [6],15.4%
same,Nausea causally related to adavosertib,[1]; [6],23.1%
same,Patients with AEs causally related to adavosertib,[1]; [6],92.3%
same,Patients with serious AEs causally related to adavosertib,"[1]; in combination with olaparib, cohort 7.4, one patient (dizziness)",7.7%
same,Patients with CTCAE grade ≥ 3 events causally related to adavosertib,"[1]; in combination with olaparib, part A overall, 52 patients",43.7%
same,AEs with an outcome of death considered causally related to adavosertib,"[1]; part A overall, sepsis, not a result of a DLT",one
same,AEs leading to dose reductions of adavosertib,[2],one
same,AEs leading to interruptions of adavosertib,[2],three
same,Clinical benefit rate,[3],63%
"O=C(c1cc(Cc2n[nH]c(=O)c3ccccc23)ccc1F)N1CCN(C(=O)C2CC2)CC1 [olaparib, reference compound]",Ratio of olaparib plus adavosertib to olaparib alone for AUC0–10 and/or Cmax,[4]; in some patients (high outliers),exceeded 2
same,Difference between exposure to olaparib in the presence of adavosertib and to olaparib alone,[4]; part A,no statistically significant difference
same,"Olaparib Cmin,ss compared with the IC95 in preclinical studies","[4]; part A, Supplementary Fig. 3",comparable
same,Increase in olaparib AUC0–10,[4]; [7],33%
same,Increase in olaparib Cmax,[4]; [7],18%
same,Patients with an AE leading to dose interruption of olaparib,"[1]; cohort 4.2, nine patients",64.3%
same,Patients with an AE leading to dose reduction of olaparib,"[1]; cohort 4.2, three patients",21.4%
same,Patients with an AE leading to dose interruption of olaparib,"[1]; cohort 7.4, eight patients",61.5%
same,Patients with an AE leading to dose reduction of olaparib,"[1]; cohort 7.4, three patients",23.1%
same,AEs leading to interruptions of olaparib,[2],five
